Measurements as given in ChEMBL document CHEMBL1151751, “Bisphosphonate inhibition of a Plasmodium farnesyl diphosphate synthase and a general method for predicting cell-based activity from enzyme data” (J Med Chem, 2008).

How the values were obtained:
[1] = test system: Plasmodium falciparum; assay: Growth inhibition of Plasmodium falciparum; format: functional, organism-based
[2] = Inhibition of Plasmodium vivax FPPS expressed in Escherichia coli BL21 by spectrophotometric assay
How it was run: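 Recombinant enzyme from lysed cells (lysozyme, nuclease, protease inhibitors), purified on Ni-NTA resin. The GPP + IPP condensation was followed at room temperature by a continuous spectrophotometric phosphate-release assay in 25 mM Hepes, 2.5 mM MgCl₂, pH 7.4. Inhibitors were preincubated with enzyme for 30 min at room temperature. IC50 was obtained by fitting the dose–response curve.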

[3] = test system: Plasmodium berghei; assay: Antiparasitic activity against Plasmodium berghei ANKA infected BALB/c mice (Mus musculus) as reduced parasitaemia; format: functional; design: scale not given: the % may be the effect or the level left

| SMILES | IC50 ([1]; read-out: pIC50 (converted)) [µM] | IC50 ([1]; read-out: IC50) [µM] | IC50 [2] [µM] | pIC50 [2] | Activity [3] [%] |
| --- | --- | --- | --- | --- | --- |
| O=P(O)(O)C(O)(Cn1ccnc1)P(=O)(O)O [ZOLEDRONIC ACID] | 158 |  |  |  |  |
| CCCCCCCCNC(P(=O)(O)O)P(=O)(O)O [(OCTYLAMINO)METHYLENEDIPHOSPHONIC ACID] | 12.6 | 12 | 0.49 | 6.3 |  |
| CCCCCCCCCC(O)(P(=O)(O)O)P(=O)(O)O |  |  | 0.71 | 6.1 | 80 |
| CCCCCCCCCCCCCC(O)(P(=O)(O)O)P(=O)(O)O | 2 |  | 4.1 | 5.4 |  |
| O=P(O)(O)C(O)(Cc1ccccc1)P(=O)(O)O | 10 | 11 |  |  |  |
| CN(Cc1ccccc1)C(P(=O)(O)O)P(=O)(O)O | 200 | 180 | 0.87 | 6.1 |  |
| CCCC(O)(P(=O)(O)O)P(=O)(O)O | 126 |  | 0.78 | 6.1 |  |
| O=P(O)(O)C(O)(Cc1ccccn1)P(=O)(O)O | 200 | 220 | 0.9 | 6 |  |
| CCCCCCC(O)(P(=O)(O)O)P(=O)(O)O | 1.26 | 1.4 | 0.63 | 6.2 |  |
| O=P(O)(O)C(O)(Cc1cccc(C(F)(F)F)c1)P(=O)(O)O | 3.98 | 3.8 | 0.68 | 6.2 |  |
| Cc1cccc(CC(O)(P(=O)(O)O)P(=O)(O)O)c1 | 25.1 | 23 | 2.3 | 5.6 |  |
| CN(CCCCc1ccccc1)CCC(O)(P(=O)(O)O)P(=O)(O)O | 3.16 |  |  |  |  |
| O=P(O)(O)C(O)(Cc1cccc(Cl)c1)P(=O)(O)O | 3.98 | 4.3 | 0.63 | 6.2 |  |
| CCCCCN(C)CCC(O)(P(=O)(O)O)P(=O)(O)O [IBANDRONIC ACID] | 79.4 | 74 | 0.92 | 6 |  |
| CCCCCCCCCNC(P(=O)(O)O)P(=O)(O)O [(NONYLAMINO)METHYLENEDIPHOSPHONIC ACID] | 100 |  | 5.2 | 5.3 | 80 |
| O=P(O)(O)C(O)(CSc1ccncc1)P(=O)(O)O |  |  | 1.2 | 5.9 |  |
| O=P(O)(O)C(Nc1ccc(Cl)cn1)P(=O)(O)O | 10 |  |  |  |  |
| CN(CCCc1ccccc1)CCC(O)(P(=O)(O)O)P(=O)(O)O | 25.1 |  | 0.45 | 6.3 |  |
| O=P(O)(O)C(O)(Cc1cccc(F)c1)P(=O)(O)O | 6.31 | 6.4 | 0.63 | 6.2 |  |
| CN(CCc1ccccc1)CCC(O)(P(=O)(O)O)P(=O)(O)O | 31.6 |  | 0.4 | 6.4 |  |
| O=P(O)(O)C(CNc1ccccn1)P(=O)(O)O | 25.1 | 28 | 0.82 | 6.1 |  |
| O=P(O)(O)C(Nc1nccs1)P(=O)(O)O | 126 | 120 | 0.71 | 6.1 |  |
| O=P(O)(O)C(O)(Cc1cccc(Br)c1)P(=O)(O)O | 20 | 22 | 0.88 | 6.1 |  |
| Cc1ccc(C)c(COc2ccc(C)nc2NC(P(=O)(O)O)P(=O)(O)O)c1 | 200 | 200 | 98 | 4 |  |
| O=P([O-])(O)C(O)(CC1=[n+]2ccccc2=NC1)P(=O)(O)O (stereo not given) | 100 | 90 |  |  |  |
